Assay results of several laboratories.
Protocols differ between the studies behind these lines.
Target: LIM domain kinase 1 (LIMK1, Homo sapiens, UniProt P53667)

`CNC(=O)c1cc2c(Oc3ccc(NC(=O)C4(C(=O)Nc5ccc(F)cc5)CC4)cc3)ccnc2cc1OC` gave an inhibition of 74% (enzyme activity; inhibitor; radiometric; 1 µM).
With `CN1CCN(c2cnc3c(C4CCN(C(=O)c5ccc(OC(F)(F)F)cc5N)CC4)ncnc3c2)CC1` the remaining binding was 100% (cell-free assay; competition with immobilised ligand; 1 µM).
`COc1cc(Nc2c(C#N)cnc3cc(OCCCN4CCN(C)CC4)c(OC)cc23)c(Cl)cc1Cl` has a remaining signal of 96.4% (cell-free assay; 0.5 µM).
The inhibition of `CCCS(=O)(=O)Nc1ccc(F)c(C(=O)c2c[nH]c3ncc(-c4ccc(Cl)cc4)cc23)c1F` is reported as less than 10% (enzyme activity; inhibitor; 1 µM).
For `Cn1cnc(Br)c1C1=CN(c2ncnc3[nH]cnc23)CCS1`, the inhibition was 15.2% (enzyme activity; inhibitor; radiometric; 50 nM).
With `CCOC(=O)c1cc2cc(-c3cc(C(=O)NCc4ccc(C(=O)O)cc4)nn3C)ccc2[nH]1` the remaining binding was 100% (cell-free assay; competition with immobilised ligand; 0.1 µM).
`CNC(=O)c1cc(Oc2ccc(NC(=O)Nc3ccc(Cl)c(C(F)(F)F)c3)cc2)ccn1` has an inhibition of 29% (enzyme activity; inhibitor; 0.3 µM).
`O=C(O)[C@@H]1[C@@H](Cn2nnc3ccccc3c2=O)CC[C@H]1C(=O)c1ccc(OCCC2CCOCC2)cc1` has a remaining binding of 100% (cell-free assay; competition with immobilised ligand; 1 µM).
For `CC(C)(C)c1nc(-c2cccc(NS(=O)(=O)c3c(F)cccc3F)c2F)c(-c2ccnc(N)n2)s1`, the remaining activity was 98% (enzyme activity; inhibitor; radiometric; 1 µM).
For `C[C@@H]1CCN(C(=O)CC#N)C[C@@H]1N(C)c1ncnc2[nH]ccc12`, the remaining signal was 82% (cell-free assay; inhibitor; 0.5 µM).
`Cn1nc(C(F)(F)F)cc1-c1cnc(N2CCc3cc(S(=O)(=O)Nc4c(F)cc(Cl)cc4F)cc(N4CCCC4=O)c32)nc1` gave a remaining binding of 100% (cell-free assay; competition with immobilised ligand; 1 µM).
The remaining activity of `Cc1sc(C(=O)NC2COC2)cc1-n1cc(NC(=O)Nc2c(F)cccc2Cl)cn1` is reported as 105% (enzyme activity; inhibitor; 10 µM).
The remaining binding of `Cc1nc(Cc2cccc(C(F)(F)F)c2)sc1-c1ccc(C(N)=O)nc1` is reported as 100% (cell-free assay; competition with immobilised ligand; 1 µM).
With `O=C1Nc2ccc(Cl)cc2C1=Cc1cc(Cl)c(O)c(Cl)c1` the remaining signal was 83.7% (cell-free assay; 0.5 µM).
The remaining activity of `O=C(Nc1cnn(-c2csc(C(=O)NC3COC3)c2)c1)Nc1c(F)cccc1Cl` is reported as 104% (enzyme activity; inhibitor; 5 µM).
`Nc1ncnc2occ(-c3ccc(NC(=O)Nc4cc(C(F)(F)F)ccc4F)cc3)c12` has a remaining signal of 7.6% (cell-free assay; inhibitor; 20 µM).
`Nc1nc(Nc2ccc(S(N)(=O)=O)cc2)nn1C(=O)c1c(F)cccc1F` gave a remaining signal of 16.6% (cell-free assay; 0.5 µM).
`CNC(=O)c1ccc(Nc2ncc(C(F)(F)F)c(NCc3nccnc3N(C)S(C)(=O)=O)n2)cc1` has a remaining binding of 100% (cell-free assay; competition with immobilised ligand; 0.1 µM).
For `CCN(CC)CCNC(=O)c1c(C)[nH]c(/C=C2\C(=O)Nc3ccc(F)cc32)c1C`, the inhibition was 39% (enzyme activity; inhibitor; 10 µM).
For `CCCOc1ccc(OC)c(F)c1C(=O)c1ccc(C(=O)N[C@@H]2CNC[C@H]2NC(=O)c2ccc3[nH]ncc3c2)cc1`, the remaining activity was 73% (enzyme activity; inhibitor; 10 µM).
